Assay results: ChEMBL document CHEMBL3351902, “Design and synthesis of novel spin-labeled camptothecin derivatives as potent cytotoxic agents” (Bioorg Med Chem, 2014)

Assays:
Type in all cases: functional, cell-based
KB = assay: Cytotoxicity against human KB cells after 72 hrs by SRB assay
MDA-MB-231 = assay: Cytotoxicity against human MDA-MB-231 cells after 72 hrs by SRB assay
Procedure, shortened: (§1)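 Cells grown in RPMI-1640 with 2 mM L-glutamine, 25 mM HEPES, 10% heat-inactivated FBS, penicillin/streptomycin and amphotericin B, 5% CO2. Seeded at 4.0–7.5 × 10^3 cells/well into medium containing graded sample concentrations, 72 h at 37 °C. Fixed with 10% TCA for 30 min, stained 0.04% SRB for 30 min, dye solubilized in 10 mM Tris base, absorbance at 515 nm. Triplicate runs with duplicate samples, mean IC50 ± SD.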

A549 = assay: Cytotoxicity against human A549 cells after 72 hrs by SRB assay
[1] = Cytotoxicity against human KBVIN cells after 72 hrs by SRB assay; procedure, shortened: as §1

| SMILES | IC50 (KB) | IC50 (MDA-MB-231) | IC50 (A549) | IC50 ([1]; kbvin) | IC50 ([1]; Homo sapiens, KBVIN, 72 h) |
| --- | --- | --- | --- | --- | --- |
| CC[C@@]1(OC(=O)CN/C(CCOC2CC(C)(C)N([O])C(C)(C)C2)=N/S(=O)(=O)c2ccc3ccccc3c2)C(=O)OCc2c1cc1n(c2=O)Cc2cc3ccccc3nc2-1 | 580 nM | 610 nM | 480 nM | 330 nM | – |
| CC[C@@]1(OC(=O)CN/C(CCOC2CC(C)(C)N([O])C(C)(C)C2)=N/S(=O)(=O)c2ccc(C)cc2)C(=O)OCc2c1cc1n(c2=O)Cc2cc3ccccc3nc2-1 | 210 nM | 450 nM | 76 nM | 110 nM | – |
| CC[C@@]1(OC(=O)[C@@H](C)N/C(CCOC2CC(C)(C)N([O])C(C)(C)C2)=N/S(=O)(=O)c2ccc(C)cc2)C(=O)OCc2c1cc1n(c2=O)Cc2cc3ccccc3nc2-1 | 560 nM | 530 nM | 450 nM | 250 nM | – |
| CC[C@@]1(OC(=O)[C@H](N/C(CCOC2CC(C)(C)N([O])C(C)(C)C2)=N/S(=O)(=O)c2ccc(C)cc2)C(C)C)C(=O)OCc2c1cc1n(c2=O)Cc2cc3ccccc3nc2-1 | > 1000 nM | > 1000 nM | > 1000 nM | > 1000 nM | – |
| CC[C@@]1(OC(=O)CN/C(CCOC2CC(C)(C)N([O])C(C)(C)C2)=N/S(C)(=O)=O)C(=O)OCc2c1cc1n(c2=O)Cc2cc3ccccc3nc2-1 | 71 nM | 110 nM | 59 nM | 90 nM | – |
| CC[C@@]1(OC(=O)CN/C(CCOC2CC(C)(C)N([O])C(C)(C)C2)=N/S(=O)(=O)CC)C(=O)OCc2c1cc1n(c2=O)Cc2cc3ccccc3nc2-1 | 59 nM | 80 nM | 55 nM | 57 nM | – |
| CCCCS(=O)(=O)/N=C(\CCOC1CC(C)(C)N([O])C(C)(C)C1)NCC(=O)O[C@]1(CC)C(=O)OCc2c1cc1n(c2=O)Cc2cc3ccccc3nc2-1 | 75 nM | 230 nM | 62 nM | 95 nM | – |
| CC[C@@]1(OC(=O)CN/C(CCOC2CC(C)(C)N([O])C(C)(C)C2)=N/S(=O)(=O)c2ccc(OC)cc2)C(=O)OCc2c1cc1n(c2=O)Cc2cc3ccccc3nc2-1 | 110 nM | 270 nM | 81 nM | 96 nM | – |
| CC[C@@]1(OC(=O)CN/C(CCOC2CC(C)(C)N([O])C(C)(C)C2)=N/S(=O)(=O)c2ccc(Cl)cc2)C(=O)OCc2c1cc1n(c2=O)Cc2cc3ccccc3nc2-1 | 73 nM | 190 nM | 63 nM | 84 nM | – |
| CC[C@@]1(OC(=O)CN/C(CCOC2CC(C)(C)N([O])C(C)(C)C2)=N/S(=O)(=O)c2ccc(F)cc2)C(=O)OCc2c1cc1n(c2=O)Cc2cc3ccccc3nc2-1 | 120 nM | 270 nM | 86 nM | 100 nM | – |
| CC[C@@]1(OC(=O)CN/C(CCOC2CC(C)(C)N([O])C(C)(C)C2)=N/S(=O)(=O)c2ccc([N+](=O)[O-])cc2)C(=O)OCc2c1cc1n(c2=O)Cc2cc3ccccc3nc2-1 | 59 nM | 100 nM | 58 nM | 72 nM | – |
| CC[C@@]1(OC(=O)[C@@H](CC(C)C)N/C(CCOC2CC(C)(C)N([O])C(C)(C)C2)=N/S(=O)(=O)c2ccc(C)cc2)C(=O)OCc2c1cc1n(c2=O)Cc2cc3ccccc3nc2-1 | 700 nM | 840 nM | 610 nM | 740 nM | – |
| CCC(C)[C@@H](N/C(CCOC1CC(C)(C)N([O])C(C)(C)C1)=N/S(=O)(=O)c1ccc(C)cc1)C(=O)O[C@]1(CC)C(=O)OCc2c1cc1n(c2=O)Cc2cc3ccccc3nc2-1 (stereo partly specified) | > 1000 nM | > 1000 nM | > 1000 nM | > 1000 nM | – |
| CC[C@@]1(OC(=O)[C@@H](Cc2ccccc2)N/C(CCOC2CC(C)(C)N([O])C(C)(C)C2)=N/S(=O)(=O)c2ccc(C)cc2)C(=O)OCc2c1cc1n(c2=O)Cc2cc3ccccc3nc2-1 | 310 nM | 500 nM | 170 nM | 100 nM | – |
| CC[C@@]1(OC(=O)CN/C(CCOC2CC(C)(C)N([O])C(C)(C)C2)=N/S(=O)(=O)c2cccs2)C(=O)OCc2c1cc1n(c2=O)Cc2cc3ccccc3nc2-1 | 63 nM | 110 nM | 63 nM | 83 nM | – |
| CC[C@@]1(OC(=O)CN/C(CCOCC2CC(C)(C)N([O])C(C)(C)C2)=N/S(=O)(=O)c2ccc(C)cc2)C(=O)OCc2c1cc1n(c2=O)Cc2cc3ccccc3nc2-1 | 80 nM | 91 nM | 62 nM | 84 nM | – |
| CC[C@@]1(OC(=O)CN/C(CCOCC2=CC(C)(C)N([O])C2(C)C)=N/S(C)(=O)=O)C(=O)OCc2c1cc1n(c2=O)Cc2cc3ccccc3nc2-1 | 82.3 nM | 103 nM | 62.9 nM | 83.4 nM | – |
| CC[C@@]1(OC(=O)CN/C(CCOCC2=CC(C)(C)N([O])C2(C)C)=N/S(=O)(=O)c2ccc(C)cc2)C(=O)OCc2c1cc1n(c2=O)Cc2cc3ccccc3nc2-1 | 91 nM | 120 nM | 74 nM | 94 nM | – |
| CC[C@@]1(OC(=O)CN/C(CCOCC2=CC(C)(C)N([O])C2(C)C)=N/S(=O)(=O)c2ccc(OC)cc2)C(=O)OCc2c1cc1n(c2=O)Cc2cc3ccccc3nc2-1 | 130 nM | 180 nM | 90 nM | 150 nM | – |
| CC[C@@]1(OC(=O)CN/C(CCOCC2=CC(C)(C)N([O])C2(C)C)=N/S(=O)(=O)c2ccc(F)cc2)C(=O)OCc2c1cc1n(c2=O)Cc2cc3ccccc3nc2-1 | 120 nM | 140 nM | 77 nM | 95 nM | – |
| CC[C@@]1(O)C(=O)OCc2c1cc1n(c2=O)Cc2cc3c(CN(C)C)c(O)ccc3nc2-1 [TOPOTECAN] | – | – | – | – | 400 nM |
